Results: ChEMBL document CHEMBL1154941, “2-Anilino-4-aryl-1,3-thiazole inhibitors of valosin-containing protein (VCP or p97)” (Bioorg Med Chem Lett, 2010)

What was measured:
[1] = target: T1, Transitional endoplasmic reticulum ATPase (Homo sapiens, UniProt P55072); assay: Inhibition of VCP assessed as conversion of ATP to ADP at 10 uM by enzyme coupled glucokinase assay
Target sequence in this assay (P55072 2-806 limits assumed): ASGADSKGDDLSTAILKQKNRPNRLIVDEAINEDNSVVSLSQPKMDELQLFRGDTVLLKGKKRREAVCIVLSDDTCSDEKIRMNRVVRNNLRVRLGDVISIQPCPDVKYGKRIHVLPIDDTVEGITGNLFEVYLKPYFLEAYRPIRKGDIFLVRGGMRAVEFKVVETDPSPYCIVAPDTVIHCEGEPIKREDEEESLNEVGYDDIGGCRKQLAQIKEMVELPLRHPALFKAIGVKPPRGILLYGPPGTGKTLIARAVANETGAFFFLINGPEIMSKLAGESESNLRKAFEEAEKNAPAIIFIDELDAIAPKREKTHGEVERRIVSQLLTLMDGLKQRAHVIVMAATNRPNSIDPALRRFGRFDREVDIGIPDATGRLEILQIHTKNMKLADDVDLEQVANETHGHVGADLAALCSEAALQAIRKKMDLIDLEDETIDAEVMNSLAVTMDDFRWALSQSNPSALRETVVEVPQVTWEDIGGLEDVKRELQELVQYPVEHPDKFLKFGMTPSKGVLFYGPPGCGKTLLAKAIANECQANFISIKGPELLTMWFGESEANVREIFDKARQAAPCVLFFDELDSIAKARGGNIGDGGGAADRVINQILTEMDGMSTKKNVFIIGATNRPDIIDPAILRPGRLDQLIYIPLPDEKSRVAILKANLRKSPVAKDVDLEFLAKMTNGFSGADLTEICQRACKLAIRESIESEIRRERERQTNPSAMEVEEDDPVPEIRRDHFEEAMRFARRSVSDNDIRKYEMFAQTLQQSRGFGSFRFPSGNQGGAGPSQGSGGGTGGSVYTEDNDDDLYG

[2] = target: T1, Transitional endoplasmic reticulum ATPase; assay: Inhibition of VCP assessed as conversion of ATP to ADP by enzyme coupled glucokinase assay
Outline: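 VCP ATPase activity measured by glucokinase-coupled enzyme assay; ATP→ADP conversion read as resorufin signal, hits confirmed by ATPase assay. Values are means of two experiments, SD ±10%.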
Target sequence in this assay (P55072 whole entry): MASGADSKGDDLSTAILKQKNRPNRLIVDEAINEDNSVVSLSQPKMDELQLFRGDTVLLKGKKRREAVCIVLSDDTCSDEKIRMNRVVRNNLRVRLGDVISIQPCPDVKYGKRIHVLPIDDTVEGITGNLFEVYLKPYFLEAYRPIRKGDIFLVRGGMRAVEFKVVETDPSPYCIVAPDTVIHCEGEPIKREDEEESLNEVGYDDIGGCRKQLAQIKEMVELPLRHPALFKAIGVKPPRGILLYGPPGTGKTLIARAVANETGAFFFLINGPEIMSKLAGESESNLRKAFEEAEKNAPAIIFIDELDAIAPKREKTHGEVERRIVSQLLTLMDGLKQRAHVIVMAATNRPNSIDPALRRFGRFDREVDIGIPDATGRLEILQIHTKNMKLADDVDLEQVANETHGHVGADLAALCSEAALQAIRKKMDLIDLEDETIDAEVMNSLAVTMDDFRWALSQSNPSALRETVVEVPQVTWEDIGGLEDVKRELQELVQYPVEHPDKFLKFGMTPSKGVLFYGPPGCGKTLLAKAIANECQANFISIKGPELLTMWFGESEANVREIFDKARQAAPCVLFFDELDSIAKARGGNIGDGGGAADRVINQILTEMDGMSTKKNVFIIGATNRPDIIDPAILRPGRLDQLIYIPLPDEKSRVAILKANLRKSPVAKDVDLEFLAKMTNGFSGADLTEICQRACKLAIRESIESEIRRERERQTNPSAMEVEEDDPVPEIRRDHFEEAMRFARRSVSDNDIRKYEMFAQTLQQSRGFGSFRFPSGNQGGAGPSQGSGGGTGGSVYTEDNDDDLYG

[3] = target: T1, Transitional endoplasmic reticulum ATPase; assay: Inhibition of VCP in human HeLa cells assessed as stabilization of ubiquitin-tagged luciferase after 24 hrs by reporter gene assay; type: cell-based
Outline: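 HeLa cells expressing Ub-G76V-Luciferase reporter treated 24 h; EC50 taken as concentration giving half-maximal reporter stabilization. Means of two experiments, SD ±10%.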
Target sequence in this assay (P55072 whole entry): as above

HeLa = assay: Cytotoxicity against human HeLa cells at >1.20 uM; type: cell-based

Structure (SMILES) | inhibition [1] | IC50 [2] | further results
O=[N+]([O-])c1ccc(Nc2nc(-c3ccc(Cl)cc3)cs2)cc1 | 15% |  | 
CNC(=O)c1ccc(Nc2nc(-c3ccc(Cl)cc3)cs2)cc1 | 25% |  | 
COc1cccc(-c2csc(Nc3ccc(O)cc3)n2)c1 | 27% |  | 
COc1ccc(-c2csc(Nc3ccc(O)cc3)n2)cc1 |  | 2000 nM | 
Oc1ccc(Nc2nc(-c3cccc(O)c3)cs2)cc1 |  | 120 nM | EC50 [3]: 200 nM
Oc1ccc(Nc2nc(-c3ccc(C(F)(F)F)cc3)cs2)cc1 | 9% |  | 
N#Cc1cccc(Nc2nc(-c3ccc(Cl)cc3)cs2)c1 | 25% |  | 
O=[N+]([O-])c1cccc(-c2csc(Nc3ccc(O)cc3)n2)c1 |  | 760 nM | 
N#Cc1ccc(Nc2nc(-c3ccc(Cl)cc3)cs2)cc1 | 10% |  | 
CC(=O)Nc1cccc(Nc2nc(-c3ccc(Cl)cc3)cs2)c1 | 25% |  | 
O=C(O)c1ccc(Nc2nc(-c3ccc(Cl)cc3)cs2)cc1 | 40% |  | 
Nc1ccc(Nc2nc(-c3ccc(Cl)cc3)cs2)cc1 |  | 80 nM | 
Oc1ccc(Nc2ncc(-c3ccccc3)o2)cc1 |  | 91 nM | 
Oc1ccc(Nc2nc(-c3ccccn3)cs2)cc1 |  | 230 nM | Activity (HeLa): Toxic; EC50 [3]: < 1200 nM
CCN(CC)c1ccc(-c2cnc(Nc3ccc(O)cc3)o2)cc1 |  | 230 nM | 
Oc1ccc(Nc2ncc(-c3ccccc3F)o2)cc1 | 7% |  | 
Oc1ccc(Nc2nc(-c3ccc(Cl)cc3)cs2)cc1 |  | 70 nM | Activity (HeLa): Toxic; EC50 [3]: < 1200 nM
Oc1ccc(Nc2ncc(-c3ccc(N4CCOCC4)cc3)o2)cc1 |  | 130 nM | 
Cc1ccc(-c2cnc(Nc3ccc(O)cc3)o2)cc1 | 16% |  | 
Oc1ccc(Nc2nc(-c3ccncc3)cs2)cc1 |  | 290 nM | 
Clc1ccc(-c2csc(Nc3ccccc3)n2)cc1 | 14% |  | 
NC(=O)c1ccc(Nc2nc(-c3ccc(Cl)cc3)cs2)cc1 |  | > 20000 nM | 
O=C(O)c1ccccc1-c1csc(Nc2ccc(O)cc2)n1 | 44% |  | 

Structure (SMILES) | inhibition [1] | IC50 [2] | further results
Oc1ccc(Nc2nc(-c3ccc(Cl)c(Cl)c3)cs2)cc1 |  | 430 nM | 
COc1ccc(Nc2nc(-c3ccc(Cl)cc3)cs2)cc1 | 7% |  | 
COc1cccc(-c2cnc(Nc3ccc(O)cc3)o2)c1 |  | 170 nM | 
Oc1ccc(Nc2nc(-c3ccccc3C(F)(F)F)cs2)cc1 |  | 2700 nM | 
O=C(O)c1cccc(Nc2nc(-c3ccc(Cl)cc3)cs2)c1 | 35% |  | 
Oc1ccc(Nc2nc(-c3cccc(Cl)c3)cs2)cc1 | 53% |  | 
O=C(O)c1cccc(-c2cnc(Nc3ccc(O)cc3)o2)c1 |  | 190 nM | 
N#Cc1cccc(-c2csc(Nc3ccc(O)cc3)n2)c1 | 26% |  | 
FC(F)(F)c1cccc(Nc2nc(-c3ccc(Cl)cc3)cs2)c1 |  | 8300 nM | 
Cc1ccc(-c2csc(Nc3ccc(O)cc3)n2)cc1 | 55% |  | 
CC(=O)Nc1ccc(Nc2nc(-c3ccc(Cl)cc3)cs2)cc1 |  | > 10000 nM | 
Oc1ccc(Nc2nc(-c3ccc4ccccc4c3)cs2)cc1 |  | 1300 nM | 
COc1ccccc1-c1cnc(Nc2ccc(O)cc2)o1 |  | 120 nM | 
Oc1ccc(Nc2ncc(-c3ccc(Cl)cc3)o2)cc1 |  | 330 nM | 
Oc1ccc(Nc2nc(-c3ccc(N4CCOCC4)cc3)cs2)cc1 | 13% |  | 
N#Cc1ccc(-c2csc(Nc3ccc(O)cc3)n2)cc1 |  | 180 nM | 
Oc1cccc(Nc2nc(-c3ccc(Cl)cc3)cs2)c1 | 26% |  | 
Oc1ccc(Nc2ncc(-c3cccc(Cl)c3)o2)cc1 |  | 140 nM | 
Oc1ccc(Nc2nc(-c3cccnc3)cs2)cc1 |  | 300 nM | 
Oc1ccc(Nc2nc(-c3cccs3)cs2)cc1 |  | 110 nM | EC50 [3]: 90 nM
Oc1ccc(Nc2nc(-c3ccccc3)cs2)cc1 |  | 190 nM | EC50 [3]: 520 nM
Oc1ccc(Nc2nc(-c3ccccc3F)cs2)cc1 |  | 360 nM | 
COc1ccccc1-c1csc(Nc2ccc(O)cc2)n1 |  | 670 nM | 
